From ChEMBL document CHEMBL1156179 (J Med Chem, 2010)
pKi: −log10 of the molar value.

Tests used:
Adenosine receptor A2a = Adenosine receptor A2a (Homo sapiens, UniProt P29274); experiment: Displacement of [3H]NECA from human cloned adenosine A2a receptor expressed in CHO cells; assay type: cell-based
Outline: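 hA2A-CHO membranes, prepared by two-step centrifugation, were incubated with 30 nM [3H]NECA, 50 μg protein and graded compound under the A1 binding conditions. Nonspecific binding with 100 μM R-PIA.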

Homo sapiens = species: Homo sapiens; experiment: Selectivity ratio of Ki for human adenosine A2A receptor to Ki for human adenosine A3
Adenosine receptor A1 = target: T1, Adenosine receptor A1 (Homo sapiens, UniProt P30542); experiment: Displacement of [3H]CCPA from human cloned adenosine A1 receptor expressed in CHO cells; assay type: cell-based
T1 sequence (P30542 whole entry): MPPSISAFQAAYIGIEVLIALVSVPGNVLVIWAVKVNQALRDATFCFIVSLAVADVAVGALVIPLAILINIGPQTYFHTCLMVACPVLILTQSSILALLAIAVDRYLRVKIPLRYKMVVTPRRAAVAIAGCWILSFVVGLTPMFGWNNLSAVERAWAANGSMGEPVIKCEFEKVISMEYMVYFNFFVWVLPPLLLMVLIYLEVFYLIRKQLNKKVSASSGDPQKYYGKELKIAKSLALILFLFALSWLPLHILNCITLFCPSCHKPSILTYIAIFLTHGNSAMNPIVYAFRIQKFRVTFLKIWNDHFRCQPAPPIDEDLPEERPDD
Outline: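 CHO membranes with hA1 receptor, from 1000g 4 min spin then 100000g 30 min. Incubated 3 h at 25 °C with 1 nM [3H]CCPA, 0.2 U/mL adenosine deaminase, 20 μg protein in 50 mM Tris/HCl pH 7.4 and graded compound. Nonspecific binding with 1 mM theophylline.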

Adenosine receptor A2b = target: T2, Adenosine receptor A2b (Homo sapiens, UniProt P29275); experiment: Antagonist activity at human cloned adenosine A2b receptor expressed in CHO cells assessed as inhibition of NECA-stimulated cAMP accumulation; assay type: functional, cell-based
T2 sequence (P29275 whole entry): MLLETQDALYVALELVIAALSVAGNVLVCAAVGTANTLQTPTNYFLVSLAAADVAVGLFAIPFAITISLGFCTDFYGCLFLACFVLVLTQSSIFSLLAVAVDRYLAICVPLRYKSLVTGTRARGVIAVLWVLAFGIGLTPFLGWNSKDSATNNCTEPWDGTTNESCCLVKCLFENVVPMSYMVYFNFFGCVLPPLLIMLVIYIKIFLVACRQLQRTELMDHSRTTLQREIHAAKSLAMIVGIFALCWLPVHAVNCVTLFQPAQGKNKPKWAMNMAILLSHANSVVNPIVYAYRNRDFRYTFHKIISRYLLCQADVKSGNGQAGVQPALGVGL
Outline: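 Membranes from CHO cells with hA2B receptor, prepared by a single 30 min spin at 54000g and resuspended in 50 mM Tris/HCl pH 7.4, used fresh. Antagonist inhibition of NECA-stimulated adenylyl cyclase gave IC50 by Hill fit; Ki from Cheng–Prusoff.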

[1] = target: Adenosine receptors; A1 & A3 (Homo sapiens) (UniProt P30542+P0DMS8); experiment: Selectivity ratio of Ki for human adenosine A1 receptor to Ki for human adenosine A3
Adenosine receptor A3 = target: T3, Adenosine receptor A3 (Homo sapiens, UniProt P0DMS8); experiment: Displacement of [3H]NECA from human cloned adenosine A3 receptor expressed in CHO cells; assay type: cell-based
T3 sequence (P0DMS8 whole entry): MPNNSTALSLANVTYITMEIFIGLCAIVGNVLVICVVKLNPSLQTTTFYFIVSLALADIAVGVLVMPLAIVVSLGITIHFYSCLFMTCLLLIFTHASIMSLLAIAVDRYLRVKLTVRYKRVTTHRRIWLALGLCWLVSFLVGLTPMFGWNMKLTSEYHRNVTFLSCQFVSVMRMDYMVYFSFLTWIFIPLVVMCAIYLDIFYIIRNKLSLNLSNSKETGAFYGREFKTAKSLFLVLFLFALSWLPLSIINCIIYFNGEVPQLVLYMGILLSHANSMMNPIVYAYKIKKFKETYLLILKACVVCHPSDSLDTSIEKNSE

Sequence of Adenosine receptor A2a (P29274 whole entry): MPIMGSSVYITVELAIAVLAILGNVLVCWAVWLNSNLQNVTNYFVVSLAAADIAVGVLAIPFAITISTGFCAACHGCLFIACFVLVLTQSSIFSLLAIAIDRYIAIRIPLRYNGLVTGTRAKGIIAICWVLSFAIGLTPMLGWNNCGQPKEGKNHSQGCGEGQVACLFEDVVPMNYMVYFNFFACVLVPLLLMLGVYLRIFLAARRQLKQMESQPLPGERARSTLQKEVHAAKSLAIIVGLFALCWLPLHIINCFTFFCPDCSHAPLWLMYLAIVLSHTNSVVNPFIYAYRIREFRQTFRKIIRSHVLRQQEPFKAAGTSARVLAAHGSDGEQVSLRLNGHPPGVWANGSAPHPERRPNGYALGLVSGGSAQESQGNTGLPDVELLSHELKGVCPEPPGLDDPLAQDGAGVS

Row | Structure (SMILES) | pKi (Adenosine receptor A2a) | Ratio Ki (Homo sapiens) | pKi (Adenosine receptor A1) | pKi (Adenosine receptor A2b) | Ratio Ki [1] | pKi (Adenosine receptor A3)
1 | Cn1cc2c(nc(N)n3nc(-c4ccc(Br)cc4)nc23)n1 | 5.82 | 38.9 | 5.54 | < 5.00 | 74.9 | 7.41
2 | Cn1cc2c(nc(NC(=O)c3ccccc3)n3nc(-c4ccc(Br)cc4)nc23)n1 | < 4.00 | > 19100 | < 4.52 | < 5.00 | > 5730 | 8.28
3 | Cn1cc2c(nc(N)n3nc(-c4ccco4)nc23)n1 | – | 0.009 | – | – | 0.33 | –
4 | Cn1cc2c(nc(NC(=O)c3ccccc3)n3nc(-c4ccc([N+](=O)[O-])cc4)nc23)n1 | < 4.00 | > 1770 | < 4.52 | < 5.00 | > 532 | 7.25
5 | COc1ccc(-c2nc3c4cn(C)nc4nc(N(C(=O)c4ccccc4)C(=O)c4ccccc4)n3n2)cc1 | < 5.00 | > 1450 | < 5.00 | < 5.00 | > 1450 | 8.16
6 | Cn1cc2c(nc(NC(=O)Cc3ccccc3)n3nc(-c4ccco4)nc23)n1 | – | 522 | – | – | 867 | –
7 | Cn1cc2c(nc(N(C(=O)c3ccccc3)C(=O)c3ccccc3)n3nc(-c4ccc(Cl)cc4)nc23)n1 | < 5.00 | > 1440 | < 5.00 | < 5.00 | > 1440 | 8.16
8 | Cn1cc2c(nc(NC(=O)Cc3ccccc3)n3nc(-c4ccccc4)nc23)n1 | 6.11 | 7200 | 6.25 | < 5.00 | 5200 | 9.97
9 | Cn1cc2c(nc(NC(=O)c3ccccc3)n3nc(-c4ccc(F)cc4)nc23)n1 | < 4.00 | > 29200 | 5.60 | < 5.00 | 738 | 8.46
10 | CCn1ncc2c1nc(N)n1nc(-c3ccc(Cl)cc3)nc21 | 7.08 | 0.15 | 6.92 | < 5.00 | 0.21 | 6.25
11 | Cn1cc2c(nc(NC(=O)c3ccccc3)n3nc(-c4ccccc4)nc23)n1 | 6.49 | 64.8 | 6.21 | < 5.00 | 124 | 8.30
12 | Cn1cc2c(nc(NC(=O)c3ccccc3)n3nc(-c4ccc(Cl)cc4)nc23)n1 | < 4.00 | > 35500 | < 4.52 | < 5.00 | > 10600 | 8.55
13 | Cn1cc2c(nc(N)n3nc(-c4ccc([N+](=O)[O-])cc4)nc23)n1 | < 5.00 | > 15.3 | < 3.52 | < 5.00 | > 458 | 6.18

Results, then the compound that gave them:

Row | pKi (Adenosine receptor A2a) | Ratio Ki (Homo sapiens) | pKi (Adenosine receptor A1) | pKi (Adenosine receptor A2b) | Ratio Ki [1] | pKi (Adenosine receptor A3) | Structure (SMILES)
14 | 6.90 | 2.51 | 7.41 | < 5.00 | 0.773 | 7.30 | Nc1nc2nn(CCc3ccccc3)cc2c2nc(-c3ccc(F)cc3)nn12
15 | 5.92 | 71.3 | 5.01 | < 5.00 | 583 | 7.78 | COc1ccc(-c2nc3c4cn(C)nc4nc(N)n3n2)cc1
16 | 5.85 | 56 | 6.54 | < 5.00 | 11.6 | 7.60 | COc1ccc(-c2nc3c4cn(CCc5ccccc5)nc4nc(N)n3n2)cc1
17 | 6.45 | 11.3 | 6.00 | < 5.00 | 32.2 | 7.50 | Cn1cc2c(nc(N)n3nc(-c4ccc(F)cc4)nc23)n1
18 | 5.66 | 27.4 | 6.69 | < 5.00 | 2.56 | 7.10 | Nc1nc2nn(CCc3ccccc3)cc2c2nc(-c3ccc(Cl)cc3)nn12
19 | 5.69 | 27.9 | 5.31 | < 5.00 | 67.1 | 7.14 | Cn1cc2c(nc(N)n3nc(-c4ccc(Cl)cc4)nc23)n1
20 | 4.62 | 38300 | 4.63 | < 5.00 | 37200 | 9.20 | Cn1cc2c(nc(NC(=O)Cc3ccccc3)n3nc(-c4ccc([N+](=O)[O-])cc4)nc23)n1
21 | < 4.00 | > 47600 | < 4.52 | < 5.00 | > 14300 | 8.68 | COc1ccc(-c2nc3c4cn(C)nc4nc(NC(=O)c4ccccc4)n3n2)cc1
22 | 5.08 | 33500 | 5.31 | < 5.00 | 19600 | 9.61 | Cn1cc2c(nc(NC(=O)Cc3ccccc3)n3nc(-c4ccc(Cl)cc4)nc23)n1
23 | < 4.00 | > 290000 | 4.61 | < 5.00 | 70700 | 9.46 | Cn1cc2c(nc(NC(=O)Cc3ccccc3)n3nc(-c4ccc(Br)cc4)nc23)n1
24 | 6.07 | 12.3 | 5.80 | < 5.00 | 22.9 | 7.16 | CCn1cc2c(nc(N)n3nc(-c4ccc(Cl)cc4)nc23)n1
25 | 6.92 | 1.61 | 6.47 | < 5.00 | 4.52 | 7.12 | Cn1cc2c(nc(N)n3nc(-c4ccccc4)nc23)n1
26 | 5.60 | 12600 | 5.64 | < 5.00 | 11400 | 9.70 | Cn1cc2c(nc(NC(=O)Cc3ccccc3)n3nc(-c4ccc(F)cc4)nc23)n1
27 | < 4.00 | > 415000 | < 4.52 | < 5.00 | > 124000 | 9.62 | COc1ccc(-c2nc3c4cn(C)nc4nc(NC(=O)Cc4ccccc4)n3n2)cc1
28 | 6.71 | 2.56 | 7.13 | < 5.00 | 0.975 | 7.12 | Nc1nc2nn(CCc3ccccc3)cc2c2nc(-c3ccccc3)nn12
29 | < 4.52 | > 136 | 6.30 | < 5.00 | 2.25 | 6.66 | Nc1nc2nn(CCc3ccccc3)cc2c2nc(-c3ccc(Br)cc3)nn12
30 | 6.02 | 40.3 | 6.50 | < 5.00 | 13.1 | 7.62 | O=C(Nc1nc2nn(CCc3ccccc3)cc2c2nc(-c3ccccc3)nn12)c1ccccc1
31 | < 4.00 | > 654 | 6.57 | < 5.00 | 1.76 | 6.82 | O=C(Nc1nc2nn(CCc3ccccc3)cc2c2nc(-c3ccc(Br)cc3)nn12)c1ccccc1
